Assay results gathered from unrelated publications.
Protocols differ between the studies behind these lines.
Target: Death-associated protein kinase 3 (DAPK3, Homo sapiens, UniProt O43293)

Cn1cncc1[C@](O)(COc1ccc(C#N)cc1-c1ccc(OC(F)(F)F)cc1)c1ccc(C#N)cc1
remaining binding (cell-free assay, competition with immobilised ligand; 1 µM): 88%

COc1ncccc1-c1cnn2ccc(N3CCN(C(=O)OC(C)C)CC3)nc12
remaining binding (binding, competition with immobilised ligand; 1 µM): 98%

Cn1cc(-c2cccc(N3CCc4c(sc5c4CC(C)(C)C5)C3=O)c2CO)cc(Nc2ccncn2)c1=O
inhibition (enzyme activity, inhibitor; 1 µM): -6%

O=c1[nH]c2ccccc2n1C1CCN(Cc2ccc(-c3[nH]c4cc5ncnc5cc4nc3-c3ccccc3)cc2)CC1
remaining signal (cell-free assay; 0.5 µM): 106%

Nc1ncc(-c2nc(N3CCOCC3)nc(N3CCOCC3)n2)c(C(F)F)n1
remaining binding (binding, competition with immobilised ligand; 10 µM): 80%

CC(C)(C)c1cc(C=C(C#N)C#N)cc(Br)c1O
remaining activity (enzyme activity, inhibitor; 0.5 µM): 96.4%

Cn1cc(-c2cc(F)cc(N3CCn4c(cc5c4CCCC5)C3=O)c2CO)cc(Nc2ccc(N3CCN(C4COC4)CC3)cn2)c1=O
inhibition (enzyme activity, inhibitor; 0.1 µM): 3%

Cc1nn(C)cc1-c1nc2c(N3CCN(Cc4ccc(Cl)cc4)CC3)c(Cl)cnc2[nH]1
remaining binding (binding, competition with immobilised ligand; 1 µM): 84%
